In brackets after ≈: the same amount, converted by molar mass.
Tested on: Kluyveromyces marxianus
Experiment: Antifungal activity against Candida kefyr by micro-broth dilution method
Assay type: functional
Conditions: not given
Procedure, shortened: (§1)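 MIC80 by broth microdilution in 96-well format following NCCLS. Compounds were dissolved in DMSO, serially diluted in growth medium, inoculated and incubated at 35 °C. The endpoint was the first well with about 80% growth reduction versus the drug-free well. Values are means of three replicate tests.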

SMILES	MIC [µg/mL]
CC(C)N(Cc1cn(Cc2ccc(Cl)cc2Cl)nn1)CC(O)(Cn1cncn1)c1ccc(F)cc1F (centres undefined)	0.25 (≈ 0.466 µM)
CC(C)N(Cc1cn(Cc2ccc(C(C)(C)C)cc2)nn1)CC(O)(Cn1cncn1)c1ccc(F)cc1F (centres undefined)	0.25 (≈ 0.477 µM)
CC(C)N(Cc1cn(C2CCCCC2)nn1)CC(O)(Cn1cncn1)c1ccc(F)cc1F (centres undefined)	0.25 (≈ 0.544 µM)
OC(CN(Cc1cn(Cc2ccc(F)cc2)nn1)C1CC1)(Cn1cncn1)c1ccc(F)cc1F (centres undefined)	0.0625 (≈ 0.129 µM)

Stronger by MIC, values ahead:

MIC [µg/mL]	SMILES
0.0156 (≈ 0.0291 µM)	CC(C)N(Cc1cn(Cc2c(Cl)cccc2Cl)nn1)CC(O)(Cn1cncn1)c1ccc(F)cc1F (centres undefined)
0.0156 (≈ 0.0323 µM)	OC(CN(Cc1cn(Cc2ccccc2F)nn1)C1CC1)(Cn1cncn1)c1ccc(F)cc1F (centres undefined)
0.0156 (≈ 0.0323 µM)	OC(CN(Cc1cn(Cc2cccc(F)c2)nn1)C1CC1)(Cn1cncn1)c1ccc(F)cc1F (centres undefined)
0.0156 (≈ 0.0312 µM)	OC(CN(Cc1cn(Cc2ccccc2Cl)nn1)C1CC1)(Cn1cncn1)c1ccc(F)cc1F (centres undefined)

Tested on: Trichophyton rubrum
Experiment: Antifungal activity against Trichophyton rubrum by micro-broth dilution method
Assay type: functional
Conditions: not given
Procedure, shortened: as §1

SMILES	MIC [µg/mL]
CC(C)N(Cc1cn(Cc2ccc(Cl)cc2Cl)nn1)CC(O)(Cn1cncn1)c1ccc(F)cc1F (centres undefined)	0.25 (≈ 0.466 µM)
CC(C)N(Cc1cn(Cc2ccc(C(C)(C)C)cc2)nn1)CC(O)(Cn1cncn1)c1ccc(F)cc1F (centres undefined)	1 (≈ 1.91 µM)
CC(C)N(Cc1cn(C2CCCCC2)nn1)CC(O)(Cn1cncn1)c1ccc(F)cc1F (centres undefined)	1 (≈ 2.18 µM)
OC(CN(Cc1cn(Cc2ccc(F)cc2)nn1)C1CC1)(Cn1cncn1)c1ccc(F)cc1F (centres undefined)	2 (≈ 4.14 µM)

Further lines, results first:

MIC [µg/mL]	SMILES
0.0156 (≈ 0.0291 µM)	CC(C)N(Cc1cn(Cc2c(Cl)cccc2Cl)nn1)CC(O)(Cn1cncn1)c1ccc(F)cc1F (centres undefined)
0.25 (≈ 0.517 µM)	OC(CN(Cc1cn(Cc2ccccc2F)nn1)C1CC1)(Cn1cncn1)c1ccc(F)cc1F (centres undefined)
< 0.125	OC(CN(Cc1cn(Cc2cccc(F)c2)nn1)C1CC1)(Cn1cncn1)c1ccc(F)cc1F (centres undefined)
< 0.125	OC(CN(Cc1cn(Cc2ccccc2Cl)nn1)C1CC1)(Cn1cncn1)c1ccc(F)cc1F (centres undefined)

Tested on: Cryptococcus neoformans
Experiment: Antifungal activity against Cryptococcus neoformans after 72 hrs by micro-broth dilution method
Assay type: functional
Conditions: not given
Procedure, shortened: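 Cryptococcus neoformans tested by NCCLS micro-broth dilution. Compounds were dissolved in DMSO, serially diluted in medium, inoculated and incubated at 35 °C. MIC80 was read at 72 h as the first well showing approximately 80% growth reduction compared with the drug-free well. Values are the mean of three replicate tests.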

SMILES	MIC [µg/mL]
CC(C)N(Cc1cn(Cc2ccc(Cl)cc2Cl)nn1)CC(O)(Cn1cncn1)c1ccc(F)cc1F (centres undefined)	8 (≈ 14.9 µM)
CC(C)N(Cc1cn(Cc2ccc(C(C)(C)C)cc2)nn1)CC(O)(Cn1cncn1)c1ccc(F)cc1F (centres undefined)	32 (≈ 61.1 µM)
CC(C)N(Cc1cn(C2CCCCC2)nn1)CC(O)(Cn1cncn1)c1ccc(F)cc1F (centres undefined)	16 (≈ 34.8 µM)
OC(CN(Cc1cn(Cc2ccc(F)cc2)nn1)C1CC1)(Cn1cncn1)c1ccc(F)cc1F (centres undefined)	16 (≈ 33.1 µM)

The remaining lines, values ahead:

MIC [µg/mL]	SMILES
0.0625 (≈ 0.117 µM)	CC(C)N(Cc1cn(Cc2c(Cl)cccc2Cl)nn1)CC(O)(Cn1cncn1)c1ccc(F)cc1F (centres undefined)
8 (≈ 16.5 µM)	OC(CN(Cc1cn(Cc2ccccc2F)nn1)C1CC1)(Cn1cncn1)c1ccc(F)cc1F (centres undefined)
> 64	OC(CN(Cc1cn(Cc2cccc(F)c2)nn1)C1CC1)(Cn1cncn1)c1ccc(F)cc1F (centres undefined)
4 (≈ 8 µM)	OC(CN(Cc1cn(Cc2ccccc2Cl)nn1)C1CC1)(Cn1cncn1)c1ccc(F)cc1F (centres undefined)

Tested on: Candida albicans
Experiment: Antifungal activity against Candida albicans SC5314 after 24 hrs by micro-broth dilution method
Assay type: functional
Conditions: SC5314, 24 h
Procedure, shortened: (§2)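 Broth microdilution per NCCLS on Candida albicans. Compounds were dissolved in DMSO, serially diluted in growth medium, inoculated and incubated at 35 °C. Growth was read at 24 h, and MIC80 was taken as the first well with about 80% growth reduction relative to the drug-free control. Values are the mean of three replicates.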

SMILES	MIC [µg/mL]
CC(C)N(Cc1cn(Cc2ccc(Cl)cc2Cl)nn1)CC(O)(Cn1cncn1)c1ccc(F)cc1F (centres undefined)	4 (≈ 7.46 µM)
CC(C)N(Cc1cn(Cc2ccc(C(C)(C)C)cc2)nn1)CC(O)(Cn1cncn1)c1ccc(F)cc1F (centres undefined)	< 0.125
CC(C)N(Cc1cn(C2CCCCC2)nn1)CC(O)(Cn1cncn1)c1ccc(F)cc1F (centres undefined)	< 0.125
OC(CN(Cc1cn(Cc2ccc(F)cc2)nn1)C1CC1)(Cn1cncn1)c1ccc(F)cc1F (centres undefined)	1 (≈ 2.07 µM)

The next lines start with the values.

MIC [µg/mL]	SMILES
0.0039 (≈ 0.00727 µM)	CC(C)N(Cc1cn(Cc2c(Cl)cccc2Cl)nn1)CC(O)(Cn1cncn1)c1ccc(F)cc1F (centres undefined)
0.5 (≈ 1.03 µM)	OC(CN(Cc1cn(Cc2ccccc2F)nn1)C1CC1)(Cn1cncn1)c1ccc(F)cc1F (centres undefined)
< 0.125	OC(CN(Cc1cn(Cc2cccc(F)c2)nn1)C1CC1)(Cn1cncn1)c1ccc(F)cc1F (centres undefined)
< 0.125	OC(CN(Cc1cn(Cc2ccccc2Cl)nn1)C1CC1)(Cn1cncn1)c1ccc(F)cc1F (centres undefined)

Tested on: Candida parapsilosis
Experiment: Antifungal activity against Candida parapsilosis by micro-broth dilution method
Assay type: functional
Conditions: Lodderomyces parapsilosis
Procedure, shortened: as §1

SMILES	MIC [µg/mL]
CC(C)N(Cc1cn(Cc2ccc(Cl)cc2Cl)nn1)CC(O)(Cn1cncn1)c1ccc(F)cc1F (centres undefined)	0.5 (≈ 0.932 µM)
CC(C)N(Cc1cn(Cc2ccc(C(C)(C)C)cc2)nn1)CC(O)(Cn1cncn1)c1ccc(F)cc1F (centres undefined)	1 (≈ 1.91 µM)
CC(C)N(Cc1cn(C2CCCCC2)nn1)CC(O)(Cn1cncn1)c1ccc(F)cc1F (centres undefined)	2 (≈ 4.35 µM)
OC(CN(Cc1cn(Cc2ccc(F)cc2)nn1)C1CC1)(Cn1cncn1)c1ccc(F)cc1F (centres undefined)	4 (≈ 8.27 µM)

Other lines, results leading:

MIC [µg/mL]	SMILES
0.0625 (≈ 0.117 µM)	CC(C)N(Cc1cn(Cc2c(Cl)cccc2Cl)nn1)CC(O)(Cn1cncn1)c1ccc(F)cc1F (centres undefined)
1 (≈ 2.07 µM)	OC(CN(Cc1cn(Cc2ccccc2F)nn1)C1CC1)(Cn1cncn1)c1ccc(F)cc1F (centres undefined)
< 0.125	OC(CN(Cc1cn(Cc2cccc(F)c2)nn1)C1CC1)(Cn1cncn1)c1ccc(F)cc1F (centres undefined)
0.25 (≈ 0.5 µM)	OC(CN(Cc1cn(Cc2ccccc2Cl)nn1)C1CC1)(Cn1cncn1)c1ccc(F)cc1F (centres undefined)

Tested on: Candida tropicalis
Experiment: Antifungal activity against Candida tropicalis by micro-broth dilution method
Assay type: functional
Conditions: not given
Procedure, shortened: as §1

SMILES	MIC [µg/mL]
CC(C)N(Cc1cn(Cc2ccc(Cl)cc2Cl)nn1)CC(O)(Cn1cncn1)c1ccc(F)cc1F (centres undefined)	0.25 (≈ 0.466 µM)
CC(C)N(Cc1cn(Cc2ccc(C(C)(C)C)cc2)nn1)CC(O)(Cn1cncn1)c1ccc(F)cc1F (centres undefined)	2 (≈ 3.82 µM)
CC(C)N(Cc1cn(C2CCCCC2)nn1)CC(O)(Cn1cncn1)c1ccc(F)cc1F (centres undefined)	0.5 (≈ 1.09 µM)
OC(CN(Cc1cn(Cc2ccc(F)cc2)nn1)C1CC1)(Cn1cncn1)c1ccc(F)cc1F (centres undefined)	1 (≈ 2.07 µM)

Further lines, results first:

MIC [µg/mL]	SMILES
0.0156 (≈ 0.0291 µM)	CC(C)N(Cc1cn(Cc2c(Cl)cccc2Cl)nn1)CC(O)(Cn1cncn1)c1ccc(F)cc1F (centres undefined)
0.5 (≈ 1.03 µM)	OC(CN(Cc1cn(Cc2ccccc2F)nn1)C1CC1)(Cn1cncn1)c1ccc(F)cc1F (centres undefined)
< 0.125	OC(CN(Cc1cn(Cc2cccc(F)c2)nn1)C1CC1)(Cn1cncn1)c1ccc(F)cc1F (centres undefined)
< 0.125	OC(CN(Cc1cn(Cc2ccccc2Cl)nn1)C1CC1)(Cn1cncn1)c1ccc(F)cc1F (centres undefined)

Tested on: Candida albicans
Experiment: Antifungal activity against Candida albicans Y0109 after 24 hrs by micro-broth dilution method
Assay type: functional
Conditions: Y0109, 24 h
Procedure, shortened: as §2

SMILES	MIC [µg/mL]
CC(C)N(Cc1cn(Cc2ccc(Cl)cc2Cl)nn1)CC(O)(Cn1cncn1)c1ccc(F)cc1F (centres undefined)	0.0156 (≈ 0.0291 µM)
CC(C)N(Cc1cn(Cc2ccc(C(C)(C)C)cc2)nn1)CC(O)(Cn1cncn1)c1ccc(F)cc1F (centres undefined)	0.25 (≈ 0.477 µM)
CC(C)N(Cc1cn(C2CCCCC2)nn1)CC(O)(Cn1cncn1)c1ccc(F)cc1F (centres undefined)	0.0625 (≈ 0.136 µM)
OC(CN(Cc1cn(Cc2ccc(F)cc2)nn1)C1CC1)(Cn1cncn1)c1ccc(F)cc1F (centres undefined)	0.25 (≈ 0.517 µM)

The next lines start with the values.

MIC [µg/mL]	SMILES
< 0.125	CC(C)N(Cc1cn(Cc2c(Cl)cccc2Cl)nn1)CC(O)(Cn1cncn1)c1ccc(F)cc1F (centres undefined)
0.0625 (≈ 0.129 µM)	OC(CN(Cc1cn(Cc2ccccc2F)nn1)C1CC1)(Cn1cncn1)c1ccc(F)cc1F (centres undefined)
0.0625 (≈ 0.129 µM)	OC(CN(Cc1cn(Cc2cccc(F)c2)nn1)C1CC1)(Cn1cncn1)c1ccc(F)cc1F (centres undefined)
0.0625 (≈ 0.125 µM)	OC(CN(Cc1cn(Cc2ccccc2Cl)nn1)C1CC1)(Cn1cncn1)c1ccc(F)cc1F (centres undefined)

Tested on: Aspergillus fumigatus
Experiment: Antifungal activity against Aspergillus fumigatus by micro-broth dilution method
Assay type: functional
Conditions: not given
Procedure, shortened: as §1

SMILES	MIC [µg/mL]
CC(C)N(Cc1cn(Cc2ccc(Cl)cc2Cl)nn1)CC(O)(Cn1cncn1)c1ccc(F)cc1F (centres undefined)	> 64
CC(C)N(Cc1cn(Cc2ccc(C(C)(C)C)cc2)nn1)CC(O)(Cn1cncn1)c1ccc(F)cc1F (centres undefined)	> 64
CC(C)N(Cc1cn(C2CCCCC2)nn1)CC(O)(Cn1cncn1)c1ccc(F)cc1F (centres undefined)	> 64
OC(CN(Cc1cn(Cc2ccc(F)cc2)nn1)C1CC1)(Cn1cncn1)c1ccc(F)cc1F (centres undefined)	> 64

The next lines start with the values.

MIC [µg/mL]	SMILES
> 64	CC(C)N(Cc1cn(Cc2c(Cl)cccc2Cl)nn1)CC(O)(Cn1cncn1)c1ccc(F)cc1F (centres undefined)
> 64	OC(CN(Cc1cn(Cc2ccccc2F)nn1)C1CC1)(Cn1cncn1)c1ccc(F)cc1F (centres undefined)
64 (≈ 132 µM)	OC(CN(Cc1cn(Cc2cccc(F)c2)nn1)C1CC1)(Cn1cncn1)c1ccc(F)cc1F (centres undefined)
> 64	OC(CN(Cc1cn(Cc2ccccc2Cl)nn1)C1CC1)(Cn1cncn1)c1ccc(F)cc1F (centres undefined)
